Experimental data reported in paper PMC9720105 (Redox Biology, 2022).

Columns and labels:
[1] = system: HepG2 ARE-luciferase reporter cells; test: ARE-luciferase activity assay; type: cell-based; conditions: 48 h, 14: maximum at 1 μM
[2] = system: NQO1, TALDO1, and GCLM mRNA in BEAS-2B cells; test: Quantitative RT-PCR of antioxidant genes in BEAS-2B cells; type: cell-based, human; conditions: 0.13 μM, 48 h
Procedure, shortened: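 BEAS-2B cells were treated with 0.13 μM test compound for 48 h. RNA was extracted, reverse transcribed (SuperScript IV) and quantified by SYBR Green qPCR. Expression was normalized to 18S by the delta-delta-Ct method. Three independent experiments, each in technical triplicate; mean and S.D.; unpaired t-test.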

BEAS-2B cells proteome = test: Label-free quantitative MS proteomics in BEAS-2B cells; type: cell-based, human; conditions: 0.13 μM, 48 h, vs DMSO
Procedure, shortened: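 BEAS-2B cells received DMSO or 0.13 μM test compound for 48 h, then were lysed in 5% SDS/50 mM TEAB. 20 μg protein was processed on S-traps (chloroacetamide alkylation), digested with trypsin/Lys-C and cleaned on SDB stage tips. About 100 ng peptide ran on a 48 min C18 gradient, timsTOF DIA-PASEF. Library-free search against human UniProt, 1% precursor FDR, MaxLFQ quantitation. Hits: >1.5-fold versus DMSO, adjusted P <0.01.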

BEAS-2B cells = test: Flow cytometric detection of cell viability after tBHP; type: cell-based, human; conditions: 50 μM tBHP
Procedure, shortened: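 BEAS-2B cells (LHC-9 with pen/strep) were seeded at 1.2 × 10⁴ cells/well overnight, pre-treated with test compound for 24 h, then given 50 μM tBHP for 24 h. Harvested cells were stained with 1 μg/mL propidium iodide. Gating used FSC-A/SSC-A to exclude debris and FSC-H/FSC-A to exclude doublets. Viability was % PI-negative cells. Three independent assays, single points each; mean and S.D.; unpaired t-test.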

[3] = target: recombinant KEAP1-Kelch domain (Homo sapiens, UniProt Q14145); test: biochemical; type: binding
recombinant KEAP1-Kelch domain, sequence (Q14145 312-624): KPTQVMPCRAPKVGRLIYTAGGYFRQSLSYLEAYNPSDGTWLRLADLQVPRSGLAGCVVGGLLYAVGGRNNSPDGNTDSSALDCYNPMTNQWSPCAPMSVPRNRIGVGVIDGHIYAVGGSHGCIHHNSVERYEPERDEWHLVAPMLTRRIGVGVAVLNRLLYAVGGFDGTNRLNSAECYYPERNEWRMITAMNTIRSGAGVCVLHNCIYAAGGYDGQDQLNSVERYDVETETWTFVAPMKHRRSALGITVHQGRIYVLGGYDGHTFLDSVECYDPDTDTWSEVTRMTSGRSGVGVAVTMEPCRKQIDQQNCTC

KEAP1 in HEK293T cells = KEAP1 in HEK293T cells (Homo sapiens, UniProt Q14145); test: KEAP1 degradation in HEK293T cells; type: cell-based
KEAP1 in HEK293T cells, sequence (Q14145 whole entry): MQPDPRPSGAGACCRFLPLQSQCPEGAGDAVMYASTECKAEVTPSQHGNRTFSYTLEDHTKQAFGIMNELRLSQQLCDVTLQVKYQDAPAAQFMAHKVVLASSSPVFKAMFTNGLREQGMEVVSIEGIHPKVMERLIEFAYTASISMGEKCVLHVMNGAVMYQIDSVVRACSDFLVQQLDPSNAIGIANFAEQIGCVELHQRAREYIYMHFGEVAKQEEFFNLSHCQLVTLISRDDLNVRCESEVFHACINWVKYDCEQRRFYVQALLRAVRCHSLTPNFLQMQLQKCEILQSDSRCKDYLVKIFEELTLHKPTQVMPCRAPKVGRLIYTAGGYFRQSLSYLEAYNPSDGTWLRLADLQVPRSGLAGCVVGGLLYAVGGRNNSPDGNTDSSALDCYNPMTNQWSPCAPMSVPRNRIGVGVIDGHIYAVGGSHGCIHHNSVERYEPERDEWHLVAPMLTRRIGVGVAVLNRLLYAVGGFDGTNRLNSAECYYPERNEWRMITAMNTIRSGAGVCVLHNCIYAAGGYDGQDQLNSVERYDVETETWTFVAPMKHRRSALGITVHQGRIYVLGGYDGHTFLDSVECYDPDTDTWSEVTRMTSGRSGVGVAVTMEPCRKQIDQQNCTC

KEAP1 in BEAS-2B cells = KEAP1 in BEAS-2B cells (Homo sapiens, UniProt Q14145); test: KEAP1 degradation in BEAS-2B cells; type: cell-based
KEAP1 in BEAS-2B cells, sequence (Q14145 whole entry): as above

KEAP1 in HCA7 cells = KEAP1 in HCA7 cells (Homo sapiens, UniProt Q14145); test: KEAP1 degradation in HCA7 cells; type: cell-based; conditions: 48 h
KEAP1 in HCA7 cells, sequence (Q14145 whole entry): as above
Procedure, shortened: (§1)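 HEK293T, HCA7 and A549 cells were grown in DMEM with 10% FBS and pen/strep; BEAS-2B in LHC-9 with pen/strep; all at 37 °C, 10% CO₂. Cells were exposed to test compound for 48 h, lysed, run on 4–12% SDS-PAGE and transferred to nitrocellulose. Blocking was 5% skim milk for 1 h at RT. Probes were anti-KEAP1, CRBN, NQO1 or HO-1, with HRP anti-β-actin loading control and HRP secondaries. Blots represent 3 independent experiments.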

[4] = target: KEAP1 (G333C mutation in the KEAP1-Kelch domain) in A549 cells (Homo sapiens, UniProt Q14145, G333C); test: KEAP1 degradation in A549 cells; type: cell-based; conditions: 48 h
KEAP1 (G333C mutation in the KEAP1-Kelch domain) in A549 cells, sequence (Q14145 whole entry G333C, the tested form may be a part): as the sequence (Q14145 whole entry) above, with G333C counted along it
Procedure, shortened: as §1

CRBN = CRBN (Homo sapiens, UniProt Q96SW2); test: CRBN levels by immunoblotting; type: cell-based; conditions: HEK293T, HCA7, BEAS-2B, and A549 cells, 48 h
CRBN, sequence (Q96SW2 whole entry): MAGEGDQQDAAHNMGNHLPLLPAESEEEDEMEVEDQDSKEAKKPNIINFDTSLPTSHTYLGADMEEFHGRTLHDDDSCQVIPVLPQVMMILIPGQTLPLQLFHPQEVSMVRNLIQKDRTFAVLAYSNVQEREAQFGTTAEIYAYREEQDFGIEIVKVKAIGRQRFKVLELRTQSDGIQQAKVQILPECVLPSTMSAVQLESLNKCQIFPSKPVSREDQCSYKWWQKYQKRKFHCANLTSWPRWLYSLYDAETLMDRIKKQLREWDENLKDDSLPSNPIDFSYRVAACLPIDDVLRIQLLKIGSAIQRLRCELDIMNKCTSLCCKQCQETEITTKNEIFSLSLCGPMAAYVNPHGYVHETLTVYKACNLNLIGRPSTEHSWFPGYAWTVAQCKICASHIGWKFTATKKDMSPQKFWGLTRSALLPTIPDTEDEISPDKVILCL
Procedure, shortened: as §1

[5] = system: NRF2 downstream targets, NQO1 and HO-1; test: NQO1 and HO-1 protein levels in HEK293T and HCA7 cell lines; type: cell-based; conditions: 48 h
Procedure, shortened: as §1

[6] = system: NQO1 and GCLM in BEAS-2B cells; test: NQO1 and GCLM protein expression in BEAS-2B cells; type: cell-based, human; conditions: 48 h, all tested concentrations

COc1cc(C(CC(=O)O)c2ccc(C)c(CN3C[C@@H](C)Oc4ccccc4S3(=O)=O)c2)cc2nnn(C)c12 (stereo partly drawn) [Compound 2, 3-(7-Methoxy-1-methyl-1H-benzo[d][1,2,3]triazol-5-yl)-3-(4-methyl-3-(((R)-4-methyl-1,1-dioxido-3,4-dihydro-2H-benzo[b][1,4,5]oxathiazepin-2-yl)methyl)phenyl)propanoic acid]
induction of luciferase signal compared to the DMSO control group [1]: 5- to 6 fold
mRNA induction of GCLM [2]: 2 fold
mRNA induction of NQO1 [2]: 4 fold
mRNA induction of TALDO1 [2]: 2 fold
ABHD4 abundance (proteomics) (BEAS-2B cells proteome): not upregulated
abundance of KEAP1 (proteomics) (BEAS-2B cells proteome): did not affect KEAP1 expression
rescue of cell viability from tBHP, comparison of 14 and 2 (BEAS-2B cells; between 500 and 16 nM): equal potent

Cc1ccc(C(CC(=O)O)c2cc(OCCCCCCCNc3cccc4c3C(=O)N(C3CCC(=O)NC3=O)C4=O)c3c(c2)nnn3C)cc1CN1C[C@@H](C)Oc2ccccc2S1(=O)=O (stereo partly drawn) [Compound 14, 3-(7-((7-((2-(2,6-Dioxopiperidin-3-yl)-1,3-dioxoisoindolin-4-yl)amino)heptyl)oxy)-1-methyl-1H-benzo[d][1,2,3]triazol-5-yl)-3-(4-methyl-3-(((R)-4-methyl-1,1-dioxido-3,4-dihydro-2H-benzo[b][1,4,5]oxathiazepin-2-yl)methyl)phenyl)propanoic acid]
IC50 [3]: 0.046 µM
KEAP1 degradation / expression (KEAP1 in HEK293T cells; HEK293T cells, 48 h): robust degradation of KEAP1
KEAP1 degradation at longer time points (KEAP1 in HEK293T cells; HEK293T cells, 48 h and 72 h, comparison of 8 and 14): degraded KEAP1 more efficiently at 48 and 72 h compared to 8
hook effect observed at concentrations higher than (KEAP1 in HEK293T cells; HEK293T cells, dose titration 0.01–8 μM, 24 h): higher than 1 μM
Dmax at 1 µM (KEAP1 in HEK293T cells; HEK-293T, read-out: maximum degradation (Dmax)): 94%
Dmax at 0.0625 µM (KEAP1 in BEAS-2B cells): 90%
KEAP1 degradation / expression (KEAP1 in HCA7 cells): robust degradation of KEAP1
KEAP1 degradation [4]: did not degrade KEAP1
CRBN levels (CRBN): no change in CRBN levels
HO-1 protein expression [5]: upregulated
NQO1 protein expression [5]: upregulated
induction of luciferase signal compared to the DMSO control group [1]: 3.5 fold
increased expression of NQO1 and GCLM, compared with KEAP1 inhibitor 2 [6]: equipotent
mRNA induction of GCLM [2]: 2 fold
mRNA induction of NQO1 [2]: 4 fold
mRNA induction of TALDO1 [2]: 2 fold
ABHD4 abundance (proteomics) (BEAS-2B cells proteome): significantly upregulated
ZFP91 abundance (proteomics) (BEAS-2B cells proteome): Off-target degradation of ZFP91
abundance of KEAP1 (proteomics) (BEAS-2B cells proteome): significantly reduced the abundance of KEAP1
abundance of other Kelch domain proteins KBTBD4, KLHDC2, and KLHL11 (proteomics) (BEAS-2B cells proteome): not impacted
rescue of cell viability from tBHP, comparison of 14 and 2 (BEAS-2B cells; between 500 and 16 nM): equal potent
rescue of cell viability from tBHP, comparison of 14 and 2 (BEAS-2B cells; concentrations lower than 16 nM): less effective
